# In ChEMBL document CHEMBL4390663, “Cationic biaryl 1,2,3-triazolyl peptidomimetic amphiphiles: synthesis, antibacterial evaluation and preliminary mechanism of action studies” (Eur J Med Chem, 2019):
# What was measured:
# [1] = Haemolytic activity in sheep erythrocytes at 50 ug/ml incubated for 2 hrs under shaking condition relative to control; assay type: ADME, cell-based, Ovis aries, Erythrocyte; conditions: read-out: Activity
# In short: (§1)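 Compounds in PBS mixed with washed sheep erythrocytes (2% final) at 5 or 50 μg/mL, rocked 2 h at 37 °C, centrifuged; supernatant absorbance at 540 nm. PBS-only value subtracted, then expressed relative to water lysis (100%). Triplicate, means reported.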
# [2] = test system: Streptococcus pneumoniae; test: Antibacterial activity against Streptococcus pneumoniae ATCC 49619 incubated for 24 hrs by CLSI method; assay type: functional; conditions: ATCC 49619, 24 h
# In short: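 CLSI broth microdilution in MHB with 2.5% lysed horse blood, 5% CO2, 35 °C, 24 h. Compounds from 5 mg/mL DMSO stocks diluted in water plus double-strength broth; final 0.25–128 μg/mL. […] Triplicate; modal MIC read visually as lowest growth-inhibiting concentration.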
# [3] = test system: Escherichia coli; test: Antibacterial activity against Escherichia coli ATCC 25922 incubated for 18 hrs by CLSI method; assay type: functional; conditions: ATCC 25922, 18 h
# In short: (§2)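 Screen run by CO-ADD: mid-log cultures in cation-adjusted MHB, 5 × 10^5 CFU/mL, compounds at up to 32 μg/mL in 1:2 serial dilutions (8 steps), final DMSO ≤0.5%, duplicate. 37 °C for 18 h without shaking; OD600 read against media-only and untreated-bacteria references. MIC = lowest concentration giving ≥80% inhibition; colistin standard.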
# [4] = test system: Staphylococcus aureus; test: Antimicrobial activity against Staphylococcus aureus ATCC 43300 incubated for 18 hrs by CLSI method; assay type: functional; conditions: ATCC 43300, 18 h
# [5] = Cytotoxicity against human HEK293 cells assessed as reduction in cell growth incubated for 20 hrs by resazurin dye-based fluorometric assay
# In short: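 HEK293 cells, 5000 per well in DMEM + 10% FBS, exposed to compounds (top 32 μg/mL, 1:2 serial dilution ×8, ≤0.5% DMSO, duplicate) for 20 h at 37 °C, 5% CO2. Resazurin added (2.3 μg/mL final), 3 h further; fluorescence ex 560/em 590 nm. CC50 from sigmoidal dose-response fit against log concentration; tamoxifen standard.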
# [6] = Haemolytic activity in sheep erythrocytes at 5 ug/ml incubated for 2 hrs under shaking condition relative to control; assay type: ADME, cell-based, Ovis aries, Erythrocyte; conditions: read-out: Activity; in short: as §1
# [7] = test system: Klebsiella pneumoniae; test: Antibacterial activity against Klebsiella pneumoniae 700603 incubated for 18 hrs by CLSI method; assay type: functional; conditions: Klebsiella pneumoniae, 700603, 18 h; in short: as §2
# [8] = test system: Clostridioides difficile; test: Antibacterial activity against Clostridium difficile ATCC 700057 incubated for 48 hrs by CLSI method; assay type: functional; conditions: ATCC 700057, 48 h
# In short: (§3)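 Broth microdilution per CLSI anaerobe method in pre-reduced (2-4 h) Brucella broth with haemin and vitamin K, 35 °C anaerobically for 48 h. Compounds from 5 mg/mL DMSO stocks, twofold dilutions in water mixed with double-strength broth; final 0.25–128 μg/mL. […] Triplicate; modal MIC read visually as lowest concentration inhibiting growth.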
# [9] = test system: Pseudomonas aeruginosa; test: Antimicrobial activity against Pseudomonas aeruginosa ATCC 27853 incubated for 18 hrs by CLSI method; assay type: functional; conditions: ATCC 27853, 18 h; in short: as §2
# [10] = test system: Staphylococcus aureus; test: Antibacterial activity against methicillin-resistant Staphylococcus aureus NCTC 10442 incubated for 24 hrs by CLSI method; assay type: functional; conditions: NCTC 10442, 24 h
# In short: (§4)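 Broth microdilution per CLSI aerobic guidance in Mueller Hinton broth, ambient air, 35 °C for 24 h. DMSO stocks were diluted in water, then serially diluted with double-strength broth inoculum added, for final 0.25–128 μg/mL. […] MIC was read visually as the lowest concentration inhibiting growth; the modal value of triplicates was recorded.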
# [11] = test system: Acinetobacter baumannii; test: Antimicrobial activity against Acinetobacter baumannii ATCC 19606 incubated for 18 hrs by CLSI method; assay type: functional; conditions: ATCC 19606 = CIP 70.34 = JCM 6841, 18 h; in short: as §2
# [12] = test system: Staphylococcus aureus; test: Antimicrobial activity against Staphylococcus aureus ATCC 29213 incubated for 24 hrs by CLSI method; assay type: functional; conditions: ATCC 29213, 24 h; in short: as §4
# [13] = test system: Clostridioides difficile; test: Antibacterial activity against Clostridium difficile NSW132 RT027 incubated for 48 hrs by CLSI method; assay type: functional; conditions: NSW132 RT027, 48 h; in short: as §3
# [14] = test system: Enterococcus faecalis; test: Antibacterial activity against Enterococcus faecalis ATCC 29212 incubated for 24 hrs by CLSI method; assay type: functional; conditions: ATCC 29212, 24 h
smiles,measurement,setting,value
CC(C)CCOc1ccc2ccccc2c1-c1c(OCc2cn(C[C@@H](CCCNC(=N)N)NC(=O)Cc3ccccc3)nn2)ccc2ccccc12.Cl,"hemolysis at 2 h, 50 ug/ml",[1],87.4%
same,MIC,[2],8 µg/mL
same,MIC,[3],> 32 µg/mL
same,MIC,[4],4 µg/mL
same,CC50 at 20 h,[5],16.5 µg/mL
same,"hemolysis at 2 h, 5 ug/ml",[6],1%
same,MIC,[7],> 32 µg/mL
same,MIC,[8],64 µg/mL
same,MIC,[9],> 32 µg/mL
same,MIC,[10],4 µg/mL
same,MIC,[11],> 32 µg/mL
same,MIC,[12],4 µg/mL
same,MIC,[13],64 µg/mL
same,MIC,[14],8 µg/mL
CC(C)CCOc1ccccc1-c1ccccc1OCc1cn(C[C@@H](CCCCN)NC(=O)Cc2ccccc2)nn1.Cl,MIC,[2],8 µg/mL
same,MIC,[3],> 32 µg/mL
same,MIC,[4],16 µg/mL
same,CC50 at 20 h,[5],14.2 µg/mL
same,MIC,[7],> 32 µg/mL
same,MIC,[8],32 µg/mL
same,MIC,[9],32 µg/mL
same,MIC,[10],8 µg/mL
same,MIC,[11],32 µg/mL
same,MIC,[12],8 µg/mL
same,MIC,[13],32 µg/mL
same,MIC,[14],8 µg/mL
CC(C)CCOc1ccccc1-c1ccccc1OCc1cn(C[C@@H](CCCCN)NC(=O)[C@@H](CCCNC(=N)N)NC(=O)OCC2c3ccccc3-c3ccccc32)nn1.Cl.Cl,MIC,[2],4 µg/mL
same,MIC,[3],> 32 µg/mL
same,MIC,[4],4 µg/mL
same,CC50 at 20 h,[5],> 32 µg/mL
same,MIC,[7],> 32 µg/mL
same,MIC,[8],32 µg/mL
same,MIC,[9],> 32 µg/mL
same,MIC,[10],4 µg/mL
same,MIC,[11],> 32 µg/mL
same,MIC,[12],4 µg/mL
same,MIC,[13],32 µg/mL
same,MIC,[14],4 µg/mL
CC(C)CCOc1ccc2ccccc2c1-c1c(OCc2cn(C[C@@H](CCCNC(=N)N)NC(=O)CCc3ccccc3)nn2)ccc2ccccc12.Cl,MIC,[2],8 µg/mL
same,MIC,[3],> 32 µg/mL
same,MIC,[4],4 µg/mL
same,CC50 at 20 h,[5],15.9 µg/mL
same,MIC,[7],> 32 µg/mL
same,MIC,[8],16 µg/mL
same,MIC,[9],> 32 µg/mL
same,MIC,[10],4 µg/mL
same,MIC,[11],> 32 µg/mL
same,MIC,[12],4 µg/mL
same,MIC,[13],16 µg/mL
same,MIC,[14],8 µg/mL
CC(C)CCOc1ccc2ccccc2c1-c1c(OCc2cn(C[C@@H](CCCCN)NC(=O)Cc3ccccc3)nn2)ccc2ccccc12.Cl,MIC,[2],32 µg/mL
same,MIC,[3],> 32 µg/mL
same,MIC,[4],8 µg/mL
same,CC50 at 20 h,[5],8.6 µg/mL
same,MIC,[7],> 32 µg/mL
same,MIC,[8],16 µg/mL
same,MIC,[9],> 32 µg/mL
same,MIC,[10],8 µg/mL
same,MIC,[11],> 32 µg/mL
same,MIC,[12],8 µg/mL
same,MIC,[13],32 µg/mL
same,MIC,[14],8 µg/mL
CC(C)CCOc1ccccc1-c1ccccc1OCc1cn(C[C@@H](CCCCN)NC(=O)[C@@H](CCCNC(=N)N)n2cc(CCc3ccccc3)nn2)nn1.Cl.Cl,MIC,[2],8 µg/mL
same,MIC,[3],8 µg/mL
same,MIC,[4],2 µg/mL
same,CC50 at 20 h,[5],> 32 µg/mL
same,MIC,[7],16 µg/mL
same,MIC,[8],8 µg/mL
same,MIC,[9],8 µg/mL
same,MIC,[10],4 µg/mL
same,MIC,[11],16 µg/mL
same,MIC,[12],4 µg/mL
same,MIC,[13],8 µg/mL
same,MIC,[14],8 µg/mL
CC(C)CCOc1ccccc1-c1ccccc1OCc1cn(C[C@@H](CCCCN)NC(=O)OCc2ccccc2)nn1.Cl,MIC,[2],32 µg/mL
same,MIC,[3],32 µg/mL
same,MIC,[4],16 µg/mL
same,CC50 at 20 h,[5],4.7 µg/mL
same,MIC,[7],> 32 µg/mL
same,MIC,[8],8 µg/mL
same,MIC,[9],32 µg/mL
same,MIC,[10],16 µg/mL
same,MIC,[11],32 µg/mL
same,MIC,[12],16 µg/mL
same,MIC,[13],32 µg/mL
same,MIC,[14],16 µg/mL
CC(C)CCOc1ccc2ccccc2c1-c1c(OCc2cn(C[C@@H](CCCNC(=N)N)NC(=O)OCc3ccccc3)nn2)ccc2ccccc12.Cl,MIC,[2],8 µg/mL
same,MIC,[3],> 32 µg/mL
same,MIC,[4],4 µg/mL
same,CC50 at 20 h,[5],13.8 µg/mL
same,MIC,[7],> 32 µg/mL
same,MIC,[8],32 µg/mL
same,MIC,[9],> 32 µg/mL
same,MIC,[10],4 µg/mL
same,MIC,[11],> 32 µg/mL
same,MIC,[12],4 µg/mL
same,MIC,[13],32 µg/mL
same,MIC,[14],8 µg/mL
CC(C)CCOc1ccc2ccccc2c1-c1c(OCc2cn(C[C@@H](CCCCN)NC(=O)[C@@H](CCCNC(=N)N)n3cc(CCc4ccccc4)nn3)nn2)ccc2ccccc12.Cl.Cl,MIC,[2],4 µg/mL
same,MIC,[3],> 32 µg/mL
same,MIC,[4],4 µg/mL
same,CC50 at 20 h,[5],> 32 µg/mL
same,MIC,[7],> 32 µg/mL
same,MIC,[8],16 µg/mL
same,MIC,[9],32 µg/mL
same,MIC,[10],4 µg/mL
same,MIC,[11],32 µg/mL
same,MIC,[12],4 µg/mL
same,MIC,[13],16 µg/mL
same,MIC,[14],4 µg/mL
CC(C)CCOc1ccc2ccccc2c1-c1c(OCc2cn(C[C@@H](CCCCN)NC(=O)[C@@H](CCCNC(=N)N)NC(=O)Cc3ccccc3)nn2)ccc2ccccc12.Cl.Cl,MIC,[2],4 µg/mL
same,MIC,[3],8 µg/mL
same,MIC,[4],2 µg/mL
same,CC50 at 20 h,[5],12.1 µg/mL
same,MIC,[7],32 µg/mL
same,MIC,[8],8 µg/mL
same,MIC,[9],16 µg/mL
same,MIC,[10],4 µg/mL
same,MIC,[11],32 µg/mL
same,MIC,[12],2 µg/mL
same,MIC,[13],16 µg/mL
same,MIC,[14],4 µg/mL
CC(C)CCOc1ccccc1-c1ccccc1OCc1cn(C[C@@H](CCCNC(=N)N)NC(=O)[C@@H](CCCCN)N=[N+]=[N-])nn1.Cl.Cl,MIC,[2],8 µg/mL
same,MIC,[3],16 µg/mL
same,MIC,[4],8 µg/mL
same,CC50 at 20 h,[5],> 32 µg/mL
same,MIC,[7],32 µg/mL
same,MIC,[8],64 µg/mL
same,MIC,[9],32 µg/mL
same,MIC,[10],16 µg/mL
same,MIC,[11],16 µg/mL
same,MIC,[12],16 µg/mL
same,MIC,[13],32 µg/mL
same,MIC,[14],16 µg/mL
CC(C)CCOc1ccccc1-c1ccccc1OCc1cn(C[C@@H](CCCNC(=N)N)NC(=O)CCc2ccccc2)nn1.Cl,MIC,[2],32 µg/mL
same,MIC,[3],> 32 µg/mL
same,MIC,[4],16 µg/mL
same,CC50 at 20 h,[5],> 32 µg/mL
same,MIC,[7],> 32 µg/mL
same,MIC,[8],128 µg/mL
same,MIC,[9],> 32 µg/mL
same,MIC,[10],16 µg/mL
same,MIC,[11],> 32 µg/mL
same,MIC,[12],16 µg/mL
same,MIC,[13],16 µg/mL
same,MIC,[14],16 µg/mL
CC(C)CCOc1ccccc1-c1ccccc1OCc1cn(C[C@@H](CCCNC(=N)N)NC(=O)Cc2ccccc2)nn1.Cl,MIC,[2],16 µg/mL
same,MIC,[3],> 32 µg/mL
same,MIC,[4],16 µg/mL
same,CC50 at 20 h,[5],29 µg/mL
same,MIC,[7],> 32 µg/mL
same,MIC,[8],64 µg/mL
same,MIC,[9],> 32 µg/mL
same,MIC,[10],16 µg/mL
same,MIC,[11],> 32 µg/mL
same,MIC,[12],16 µg/mL
same,MIC,[13],16 µg/mL
same,MIC,[14],16 µg/mL
